From ChEMBL document CHEMBL4033780, “Lipidated Brartemicin Analogues Are Potent Th1-Stimulating Vaccine Adjuvants” (J Med Chem, 2018)
Numbering of substitutions follows the chain as printed. Activity calls are given as the source filed them. The calls are words filed in the database; no cut-off is given here.

Assays:
[1] = Toxicity in Atlantic horseshoe crab blood limulus amebocyte lysate by chromogenic endotoxin test; conditions: limulus polyphemus
How it was run: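 Endotoxin was measured by chromogenic Limulus amebocyte lysate assay at a sensitivity of ≤0.1 EU/mL.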

BMDM [2] = experiment: Immunostimulatory activity in mincle-/- C57BL/6 mouse GM-CSF derived BMDM assessed as increase in TNF release at […] after 24 hrs by sandwich ELISA method; assay type: functional, cell-based
How it was run: (§1)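 Wild-type or Mincle−/− C57BL/6 bone marrow was cultured 8 days with GM-CSF 50 ng/mL in complete RPMI. Macrophages were detached with Acutase and seeded on ligand-coated plates (0.1 or 1 nmol/well); LPS 100 ng/mL was used as comparator. Supernatant was taken at 24 h and TNF, IL-6, IL-1β and MIP-2 measured by sandwich ELISA. Representative of three experiments in triplicate (±SD).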

[3] = biological target: T1, C-type lectin domain family 4 member E (Mus musculus) (UniProt Q9R0Q8); experiment: Agonist activity at mincle in wild type C57BL/6 mouse GM-CSF derived BMDM assessed as increase in TNF release at 0.1 to 1 nmol after 24 hrs by sandwich ELISA; how it was run: as §1
T1 sequence (whole entry): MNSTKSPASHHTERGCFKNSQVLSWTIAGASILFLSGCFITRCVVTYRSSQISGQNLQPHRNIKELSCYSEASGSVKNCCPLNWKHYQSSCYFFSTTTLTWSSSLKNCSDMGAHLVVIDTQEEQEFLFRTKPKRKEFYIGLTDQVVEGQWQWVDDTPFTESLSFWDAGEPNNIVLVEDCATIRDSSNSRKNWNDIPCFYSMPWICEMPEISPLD

[4] = biological target: T1, C-type lectin domain family 4 member E (Mus musculus); experiment: Agonist activity at mincle in wild type C57BL/6 mouse GM-CSF derived BMDM assessed as increase in IL-1beta release at 0.1 to 1 nmol after 24 hrs by sandwich ELISA; how it was run: as §1
[5] = biological target: T2, C-type lectin domain family 4 member E (Homo sapiens) (UniProt Q9ULY5); experiment: Binding affinity to recombinant human mincle extracellular domain fused with human IgG Fc expressed in HEK293T cells at 0.1 nmol by ELISA; assay type: cell-based; conditions: HEK-293T
T2 sequence (whole entry): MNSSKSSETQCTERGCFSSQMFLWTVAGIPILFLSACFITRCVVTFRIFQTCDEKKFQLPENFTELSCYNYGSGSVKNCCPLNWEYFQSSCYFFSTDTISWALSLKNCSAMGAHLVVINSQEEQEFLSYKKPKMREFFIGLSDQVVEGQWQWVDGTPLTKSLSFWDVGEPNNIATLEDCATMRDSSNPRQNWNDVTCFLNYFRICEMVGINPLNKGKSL

[6] = biological target: T1, C-type lectin domain family 4 member E (Mus musculus); experiment: Agonist activity at mouse mincle coupled with FcRgamma expressed in 2B4-NFAT-GFP reporter cells at higher concentration after 18 hrs by flow cytometric analysis; assay type: cell-based
How it was run: (§2)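 2B4 NFAT-GFP reporter cells expressing mouse or human Mincle plus FcRγ were placed on plates coated with ligand at 0.01, 0.1 or 1 nmol/well; cells expressing FcRγ only served as negative control. Ligand was coated from isopropanol, 0.05 mM, and solvent evaporated. After 18 h, cells were harvested, stained with propidium iodide and GFP read by flow cytometry. Mean of three experiments in duplicate (±SEM).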

BMDM [7] = experiment: Immunostimulatory activity in mincle-/- C57BL/6 mouse GM-CSF derived BMDM assessed as increase in IL-1beta release at […] after 24 hrs by sandwich ELISA method; assay type: functional, cell-based; how it was run: as §1
[8] = biological target: T1, C-type lectin domain family 4 member E (Mus musculus); experiment: Binding affinity to recombinant mouse mincle extracellular domain fused with human IgG Fc expressed in HEK293T cells at 0.1 nmol by ELISA; assay type: cell-based; conditions: HEK-293T
[9] = biological target: T2, C-type lectin domain family 4 member E (Homo sapiens); experiment: Agonist activity at human mincle coupled with FcRgamma expressed in 2B4-NFAT-GFP reporter cells at higher concentration after 18 hrs by flow cytometric analysis; assay type: cell-based; how it was run: as §2
[10] = biological target: T1, C-type lectin domain family 4 member E (Mus musculus); experiment: Agonist activity at mincle in wild type C57BL/6 mouse GM-CSF derived BMDM assessed as increase in MIP2 release at 0.1 to 1 nmol after 24 hrs by sandwich ELISA; how it was run: as §1
BMDM [11] = experiment: Immunostimulatory activity in mincle-/- C57BL/6 mouse GM-CSF derived BMDM assessed as increase in IL-6 release at […] after 24 hrs by sandwich ELISA method; assay type: functional, cell-based; how it was run: as §1
[12] = biological target: T1, C-type lectin domain family 4 member E (Mus musculus); experiment: Agonist activity at mincle in wild type C57BL/6 mouse GM-CSF derived BMDM assessed as increase in IL-6 release at 0.1 to 1 nmol after 24 hrs by sandwich ELISA; how it was run: as §1
BMDM [13] = experiment: Immunostimulatory activity in mincle-/- C57BL/6 mouse GM-CSF derived BMDM assessed as increase in MIP2 release at […] after 24 hrs by sandwich ELISA method; assay type: functional, cell-based; how it was run: as §1
[14] = tested on: T3, C-type lectin domain family 4 member E (Homo sapiens), Q9ULY5 [R183A]; experiment: Agonist activity at human mincle R183A mutant expressed in NFAT-GFP reporter cells up to 3000 pmol after 18 hrs by flow cytometric analysis; assay type: cell-based
T3 sequence (whole entry): T2 sequence (whole entry) with R183A
How it was run: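 The hMincle R183A mutant, made by site-directed mutagenesis, was retrovirally introduced into 2B4 NFAT-GFP cells expressing FcRγ only. Cells were stimulated on plates coated with increasing ligand amounts for 18 h, and NFAT-GFP was read by flow cytometry. Mean of two independent experiments in duplicate (±SEM).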

[15] = biological target: T1, C-type lectin domain family 4 member E (Mus musculus); experiment: Agonist activity at mouse mincle coupled with FcRgamma expressed in 2B4-NFAT-GFP reporter cells up to 1 nmol after 18 hrs by flow cytometric analysis; assay type: cell-based; how it was run: as §2
[16] = biological target: T2, C-type lectin domain family 4 member E (Homo sapiens); experiment: Agonist activity at human mincle coupled with FcRgamma expressed in 2B4-NFAT-GFP reporter cells up to 1 nmol after 18 hrs by flow cytometric analysis; assay type: cell-based; how it was run: as §2
Mus musculus [17] = species on record: Mus musculus; experiment: Adjuvant activity in immunized C57BL/6 mouse assessed as increase in OVA-specific IgG2b production in serum at 0.3 umol treated with ovalbumin for 7 days followed by stimulation with OVA for 7 days and restimulation with OVA measured 24 to 48 hrs post OVA challenge; assay type: functional
Mus musculus [18] = species on record: Mus musculus; experiment: Adjuvant activity in immunized C57BL/6 mouse assessed as increase in antigen specific IFNgamma production in spelnocytes at 0.3 umol treated with ovalbumin for 7 days followed by stimulation with OVA for 7 days and restimulation with OVA measured 24 to 48 hrs post OVA challenge; assay type: functional, cell-based
How it was run: (§3)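 C57BL/6 mice (8–12 wk) given s.c. oil-in-water emulsion (mineral oil/Tween-80/PBS 9:1:90) holding OVA 200 μg ± adjuvant 0.3 μmol; controls were OVA alone or no OVA. Footpad challenge with OVA 100 μg on day 7, spleens taken day 14. Splenocytes restimulated with OVA 10, 30 or 100 μg/mL. Cell number read at 450 nm after 3 h with a count reagent; IFN-γ and IL-17 measured by ELISA.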

Mus musculus [19] = species on record: Mus musculus; experiment: Adjuvant activity in immunized C57BL/6 mouse assessed as footpad swelling at 0.3 umol treated with ovalbumin for 7 days followed by stimulation with OVA for 7 days measured 24 to 48 hrs post OVA challenge; assay type: functional
Mus musculus [20] = species on record: Mus musculus; experiment: Adjuvant activity in immunized C57BL/6 mouse assessed as increase in IL-17 production in spelnocytes at 0.3 umol treated with ovalbumin for 7 days followed by stimulation with OVA for 7 days and restimulation with OVA measured 24 to 48 hrs post OVA challenge; assay type: functional, cell-based; how it was run: as §3
Mus musculus [21] = species on record: Mus musculus; experiment: Adjuvant activity in immunized C57BL/6 mouse assessed as increase in OVA-specific IgG production in serum at 0.3 umol treated with ovalbumin for 7 days followed by stimulation with OVA for 7 days and restimulation with OVA measured 24 to 48 hrs post OVA challenge; assay type: functional
How it was run: (§4)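 Sera were taken on days 0, 7 and 14 from C57BL/6 mice sensitized s.c. with emulsion containing OVA 200 μg ± adjuvant 0.3 μmol and footpad-challenged with OVA on day 7. OVA-specific IgG, IgG1, IgG2b and IgG2c were measured by ELISA with HRP-coupled anti-mouse secondaries. EC50 was taken from absorbance at 450 nm plotted against log serum concentration.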

Mus musculus [22] = species on record: Mus musculus; experiment: Adjuvant activity in immunized C57BL/6 mouse assessed as increase in OVA-specific IgG2c production in serum at 0.3 umol treated with ovalbumin for 7 days followed by stimulation with OVA for 7 days and restimulation with OVA measured 24 to 48 hrs post OVA challenge relative to control; assay type: functional
Mus musculus [23] = species on record: Mus musculus; experiment: Adjuvant activity in immunized C57BL/6 mouse assessed as increase in OVA-specific IgG1 production in serum at 0.3 umol treated with ovalbumin for 7 days followed by stimulation with OVA for 7 days and restimulation with OVA measured 24 to 48 hrs post OVA challenge relative to control; assay type: functional; how it was run: as §4

| Activity [3] | Activity [4] | Activity [5] | Activity [8] | Activity [10] | Activity [12] | Activity [15] | Activity [16] | Compound | Activity [1] | Activity (BMDM [2]) | Activity (BMDM [7]) | Activity (BMDM [11]) | Activity (BMDM [13]) | other results |
| --- | --- | --- | --- | --- | --- | --- | --- | --- | --- | --- | --- | --- | --- | --- |
| inactive | inactive | inactive | inactive | Active | inactive | – | – | CCCCOc1ccc(C(=O)OC[C@H]2O[C@H](O[C@H]3O[C@H](COC(=O)c4ccc(OCCCC)cc4O)[C@@H](O)[C@H](O)[C@H]3O)[C@H](O)[C@@H](O)[C@@H]2O)c(O)c1 | <= 0.1 EU/ml | inactive | inactive | inactive | inactive | Activity [6]: Active; Activity [9]: Active |
| Active | Active | – | – | Active | Active | – | – | CCCCCCCCCCCCCCCCCCCCCCCCCC(O)C(CCCCCCCCCCC1CC1CCCCCCCCCCCCCCCCCC)C(=O)OC[C@H]1O[C@H](O[C@H]2O[C@H](COC(=O)C(CCCCCCCCCCCCCCCCCCCCCCCC)C(O)CCCCCCCCCCCC3CC3CCCCCCCCCCCCCCCCCC)[C@@H](O)[C@H](O)[C@H]2O)[C@H](O)[C@@H](O)[C@@H]1O (stereo not given in full) | – | – | – | – | – | Activity [14]: Active |
| Active | Active | Active | Active | Active | Active | Active | Active | CCCCCCCOc1ccc(C(=O)OC[C@H]2O[C@H](O[C@H]3O[C@H](COC(=O)c4ccc(OCCCCCCC)cc4O)[C@@H](O)[C@H](O)[C@H]3O)[C@H](O)[C@@H](O)[C@@H]2O)c(O)c1 | <= 0.1 EU/ml | inactive | inactive | inactive | inactive | – |

Further lines, the compound ahead of its results:

| Compound | Activity [3] | Activity [4] | Activity [5] | Activity [8] | Activity [10] | Activity [12] | Activity [15] | Activity [16] | Activity [1] | Activity (BMDM [2]) | Activity (BMDM [7]) | Activity (BMDM [11]) | Activity (BMDM [13]) | other results |
| --- | --- | --- | --- | --- | --- | --- | --- | --- | --- | --- | --- | --- | --- | --- |
| CCCCCCCOc1ccc(C(=O)OC[C@H]2O[C@H](O[C@H]3O[C@H](COC(=O)c4ccc(OCCCCCCC)cc4)[C@@H](O)[C@H](O)[C@H]3O)[C@H](O)[C@@H](O)[C@@H]2O)cc1 | Active | Active | Active | Active | Active | Active | Active | Active | <= 0.1 EU/ml | inactive | inactive | inactive | inactive | – |
| CCCCCCCCCCCCCCCCCCCCCC(=O)OC[C@H]1O[C@H](O[C@H]2O[C@H](COC(=O)CCCCCCCCCCCCCCCCCCCCC)[C@@H](O)[C@H](O)[C@H]2O)[C@H](O)[C@@H](O)[C@@H]1O | Active | Active | – | – | Active | Active | – | – | – | – | – | – | – | Activity (Mus musculus [17]): Active; Activity (Mus musculus [18]): inactive; Activity (Mus musculus [19]): inactive; Activity (Mus musculus [20]): inactive; Activity (Mus musculus [21]): Active; Activity (Mus musculus [22]): Active; Activity (Mus musculus [23]): Active |
